Sampled rows, rich in hits. Any-hit rate of the full collection: about 1.6%.
FLuc act counter: firefly luciferase counter-screen for stimulation assays | P08659 | ATPlite luciferase biochemical, luminescence, 10 min; 0 = ATP-free wells, 1 = DMSO control | activation factor at 10 µM | 200,000 tested, under 10 active | AID 1027;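 active means luciferase activation factor, scaled between plate controls, of at least 2 with compound at 10 µM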
Target sequence (P08659 whole entry, looked up): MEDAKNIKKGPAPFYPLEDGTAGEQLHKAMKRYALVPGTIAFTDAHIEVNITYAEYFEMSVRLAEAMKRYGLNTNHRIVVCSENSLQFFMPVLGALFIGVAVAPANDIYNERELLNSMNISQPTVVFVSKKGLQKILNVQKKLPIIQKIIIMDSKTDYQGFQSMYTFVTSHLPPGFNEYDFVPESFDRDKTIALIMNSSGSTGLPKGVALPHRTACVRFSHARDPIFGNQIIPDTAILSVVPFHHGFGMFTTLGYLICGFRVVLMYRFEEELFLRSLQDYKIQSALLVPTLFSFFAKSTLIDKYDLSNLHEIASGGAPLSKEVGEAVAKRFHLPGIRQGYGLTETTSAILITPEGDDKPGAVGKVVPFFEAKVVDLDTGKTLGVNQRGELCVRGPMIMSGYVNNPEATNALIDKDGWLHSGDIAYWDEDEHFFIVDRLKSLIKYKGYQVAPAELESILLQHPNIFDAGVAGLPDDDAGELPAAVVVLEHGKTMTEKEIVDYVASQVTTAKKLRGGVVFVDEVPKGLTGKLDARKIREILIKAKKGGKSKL
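Assay system: Luciferase/luciferin detection reagent, cell-free biochemical luciferase assay / Also added: ATP substrate / Schedule: 10 min at ambient temperature / Measured by: luminescence measurement of luciferase light output / Benchmarks: low control with PBS replacing ATP, high control enzyme plus ATP without compound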
TRAIL sens C8: caspase-8 TRAIL sensitization. 1% of 360,000 active. AID 624354. NB7+C8 cells + TRAIL, ATPlite viability luminescence. inhibition (viability loss, TRAIL sensitization), % at 10 µM;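 active means compounds causing at least 50% loss of cell viability in the single-dose screen, relative to plate controls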
PPC-1+TRAIL kill: compounds killing PPC-1 cancer cells with TRAIL present (potentiator screen, no TRAIL-free arm); cell killing (% activity), % at 4 µM or 5 µM; PPC-1 cells + TRAIL, ATPLite viability luminescence; 0.41% of 220,000 active;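 active means cell killing above 50% in the first pass at 4 µM, then a duplicate retest at 5 µM averaging 50% or more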;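 further: plate controls were cells with TRAIL plus DMSO for no effect and medium-only wells lacking cells for full effect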
FLuc inh counter: counter-screen for luciferase assay inhibitors: firefly luciferase inhibition; AID 1006; P08659; inhibition, % at 10 µM; ATPLite firefly luciferase biochemical luminescence, 10 min; 1.5% of 200,000 active;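 active means inhibition above about 50% when tested at 10 µM, limit read from the data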
Starred values were filed as active, the others as inactive.

Cc1nc(N2CCOCC2)c2cc(-c3ccccc3)sc2n1 was read as FLuc act counter 0.9, TRAIL sens C8 7, PPC-1+TRAIL kill 7 and FLuc inh counter 9.
Screening Cc1ccc(CSc2ccc(-c3ccco3)nn2)cc1 returned FLuc act counter 0.4, TRAIL sens C8 40, PPC-1+TRAIL kill 31 and FLuc inh counter 55*.
Cc1ccccc1/C(N)=N/OC(=O)c1cccs1 was read as FLuc act counter 0.3, TRAIL sens C8 -11, PPC-1+TRAIL kill 22 and FLuc inh counter 69*.
CC(C)(C)c1ccc2c(c1)OC(C(=O)N/N=C\c1ccc[nH]1)CO2 (centres undefined) was read as TRAIL sens C8 61*.
`CCOC(=O)CSc1nc2cc(OC)ccc2cc1C#N` gave FLuc act counter 1, TRAIL sens C8 67*, PPC-1+TRAIL kill 42 and FLuc inh counter -1.
`Cc1ccccc1Nc1nc(N)nc(CCl)n1` gave TRAIL sens C8 91* and PPC-1+TRAIL kill 14.
For Cc1nnc(N2CCOCC2)c2nn(-c3ccccc3)c(C)c12 the results were FLuc act counter 1, TRAIL sens C8 -11, PPC-1+TRAIL kill 8 and FLuc inh counter -4.
For O=C(NC(=S)Nc1ccccn1)c1cncc(Br)c1 the results were FLuc act counter 0.4, TRAIL sens C8 10, PPC-1+TRAIL kill 12 and FLuc inh counter 64*.
For O=C(CCc1c[nH]c2ccccc12)N1CCN(S(=O)(=O)c2ccc(F)cc2)CC1 the results were TRAIL sens C8 0.
For CCN(CCc1ccccc1)c1ccc2c(c1)C1CC2CCN1Cc1ccccc1 (centres undefined) the results were TRAIL sens C8 36.
Screening Cc1cc(C(=O)N/N=C/c2ccc(O)c(O)c2O)c(C)n1-c1ccccc1 returned FLuc act counter 0.3, TRAIL sens C8 36, PPC-1+TRAIL kill 24 and FLuc inh counter 70*.
CC1(C2(O)CCCCC2)NCCc2ccccc21 (centres undefined) was read as TRAIL sens C8 4.
CN(C(=O)c1nn(C)c2c1CS(=O)(=O)c1ccccc1-2)c1cccc(Cl)c1 was read as TRAIL sens C8 8.
O=C(Cc1csc(NC(=O)c2ccccc2)n1)NO was read as FLuc act counter 1, TRAIL sens C8 11, PPC-1+TRAIL kill 11 and FLuc inh counter -2.
`Cc1nc2ccc(C(=O)NCCc3c[nH]c4ccccc34)cn2c1N(C)C(=O)CCc1ccccc1` gave TRAIL sens C8 -14.
Screening COc1ccc2oc(=N)c(C(=O)Nc3ccccc3)cc2c1 returned FLuc act counter 0.4, TRAIL sens C8 21, PPC-1+TRAIL kill 17 and FLuc inh counter 64*.
CCOc1ccc(N(CC(=O)Nc2cc(C)ccc2C)S(=O)(=O)c2c(C)[nH]c(=O)[nH]c2=O)cc1 was read as TRAIL sens C8 -15 and PPC-1+TRAIL kill 12.
Screening Cc1nc2ccc3nc(NC(=O)c4ccc5c(c4)OCCO5)sc3c2s1 returned FLuc act counter 0.9, TRAIL sens C8 -2, PPC-1+TRAIL kill -5 and FLuc inh counter 10.
COc1ccc(Oc2c(Cl)cnn(-c3ccc(Cl)c(Cl)c3)c2=O)cc1 was read as FLuc act counter 1, TRAIL sens C8 89*, PPC-1+TRAIL kill 9 and FLuc inh counter -4.
`Cc1cc(/C=N/NC(=O)C(O)(c2ccccc2)c2ccccc2)c(C)n1-c1ccccc1` gave FLuc act counter 1, TRAIL sens C8 -4, PPC-1+TRAIL kill 18 and FLuc inh counter -1.
`COc1ccc(-n2nc(C(=O)NCC(=O)NCCC3=CCCCC3)c3ccccc3c2=O)cc1` gave TRAIL sens C8 5.
`c1cncc(-c2csc(-c3cccnc3)n2)c1` gave TRAIL sens C8 2.
For NC1=NC[C@@H](CC2CCCCC2)N1CCc1cc(C(F)(F)F)cc(C(F)(F)F)c1 the results were TRAIL sens C8 93*.
COc1ccc2oc(C(=O)N3CCc4ccccc43)c(C)c2c1 was read as TRAIL sens C8 82*.
For CN(C)C(=O)c1cccc(COc2ccc(N3C(N)=NC(N)=NC3(C)C)cc2Cl)c1 the results were TRAIL sens C8 83*.
Screening CCN(CC)c1ccc(/C=N/O)cc1 returned FLuc act counter 0.8, TRAIL sens C8 5, PPC-1+TRAIL kill 7 and FLuc inh counter 18.
`CCC(OC(=O)c1ccc(S(C)(=O)=O)c([N+](=O)[O-])c1)C(=O)NC1C2CC3CC(C2)CC1C3` (centres undefined) gave TRAIL sens C8 74*.
For CN(C)c1ccc(C(=O)C=Cc2ccc([N+](=O)[O-])cc2)cc1 the results were TRAIL sens C8 -5.
Cc1ccccc1Nc1nc(N)nc(CN(C)c2ccccc2)n1 was read as FLuc act counter 1, TRAIL sens C8 -1, PPC-1+TRAIL kill 36 and FLuc inh counter -5.
For COc1ccc(C(=O)N/N=C/c2cccnc2)cc1 the results were TRAIL sens C8 52*.
Cc1ccc(C2C(C#N)=C(N)Oc3cc4c(cc32)OCO4)cc1 (centres undefined) was read as FLuc act counter 1, TRAIL sens C8 0, PPC-1+TRAIL kill 8 and FLuc inh counter 3.
Screening O=[N+]([O-])c1cc([N+](=O)[O-])c(Oc2ccc(Cl)c3cccnc23)cc1NN1CCCCC1 returned TRAIL sens C8 23.
COc1ccc(C(=O)Nc2cc(OC)cc(OC)c2)cc1 was read as FLuc act counter 0.3, TRAIL sens C8 30, PPC-1+TRAIL kill 30 and FLuc inh counter 66*.
`CSc1ccccc1-c1nnc(-c2ccc(C)cc2)o1` gave FLuc act counter 0.3, TRAIL sens C8 62*, PPC-1+TRAIL kill 47 and FLuc inh counter 71*.
`Cc1cc(N=NC(=O)c2ccccc2O)c2ccccc2c1O` gave FLuc act counter 0.5, TRAIL sens C8 14, PPC-1+TRAIL kill -7 and FLuc inh counter 49.
`CCCCCN=C(N)N/N=C/c1c[nH]c2ccc(OC)cc12` gave TRAIL sens C8 94*.
`COc1ccc(S(N)(=O)=O)cc1C(=O)N(C)CC(=O)Nc1ccc(N2CCOCC2)cc1` gave TRAIL sens C8 4.
Screening N#Cc1cccnc1N1CCN(C(=O)c2cccc3c2C(=O)c2ccc(Cl)cc2S3(=O)=O)CC1 returned TRAIL sens C8 78*.
Screening COc1ccc(C2(CNC(=O)c3cccs3)CCOCC2)cc1 returned FLuc act counter 1.1, TRAIL sens C8 17, PPC-1+TRAIL kill 27 and FLuc inh counter -7.
`CCCn1c(C)cc(C(=O)Cn2nnc3ccccc3c2=O)c1C` gave FLuc act counter 0.4, TRAIL sens C8 31, PPC-1+TRAIL kill 32 and FLuc inh counter 57*.
For Cc1nc(Nc2nc3ccccc3o2)nc2c1CCC2 the results were FLuc act counter 0.3, TRAIL sens C8 38, PPC-1+TRAIL kill 25 and FLuc inh counter 66*.
